The values below come from ChEMBL document CHEMBL1142705, “Rational design, synthesis, and structure-activity relationships of aryltriazoles as novel corticotropin-releasing factor-1 receptor antagonists” (J Med Chem, 2005).

Data set [1] has as its target T1, Corticotropin-releasing factor receptor 1 (Homo sapiens, UniProt P34998).
T1 sequence (P34998 whole entry): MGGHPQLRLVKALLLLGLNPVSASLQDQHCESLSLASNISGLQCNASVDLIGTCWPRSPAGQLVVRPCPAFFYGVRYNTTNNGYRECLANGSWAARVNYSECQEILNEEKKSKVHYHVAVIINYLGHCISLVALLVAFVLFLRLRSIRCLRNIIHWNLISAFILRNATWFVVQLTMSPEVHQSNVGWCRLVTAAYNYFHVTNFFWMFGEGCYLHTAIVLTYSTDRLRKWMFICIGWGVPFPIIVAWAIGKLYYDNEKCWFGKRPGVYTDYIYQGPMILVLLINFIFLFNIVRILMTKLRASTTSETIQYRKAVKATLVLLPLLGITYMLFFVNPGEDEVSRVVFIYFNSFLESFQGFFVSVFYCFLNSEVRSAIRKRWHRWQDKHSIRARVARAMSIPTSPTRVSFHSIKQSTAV
Kind of data set: Inhibition of [125I][Tyr0]-sauvagine binding to human Corticotropin releasing factor receptor 1 expressed in mouse fibroblast Ltk- cells. In kind it is cell-based.

In data set [2] the target is T2, Corticotropin-releasing factor receptor 2 (Homo sapiens, UniProt Q13324).
T2 sequence (Q13324 whole entry): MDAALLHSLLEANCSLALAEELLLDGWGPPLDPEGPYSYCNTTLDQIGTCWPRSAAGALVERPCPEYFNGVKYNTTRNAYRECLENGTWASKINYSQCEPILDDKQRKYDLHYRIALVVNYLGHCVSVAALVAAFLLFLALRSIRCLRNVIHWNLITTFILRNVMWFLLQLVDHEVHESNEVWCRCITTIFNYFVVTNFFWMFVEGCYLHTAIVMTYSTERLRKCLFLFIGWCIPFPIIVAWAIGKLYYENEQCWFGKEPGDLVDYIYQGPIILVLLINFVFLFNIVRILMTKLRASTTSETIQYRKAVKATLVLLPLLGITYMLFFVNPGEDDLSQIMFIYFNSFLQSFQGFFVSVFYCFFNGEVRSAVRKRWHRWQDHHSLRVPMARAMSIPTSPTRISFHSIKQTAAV
Kind of data set: Binding affinity for human Corticotropin releasing factor receptor 2.

Data set [3] concerns the target Corticotropin releasing factor receptor (Rattus norvegicus, UniProt P47866+P35353). Kind of data set: Inhibition of corticotropin releasing factor stimulated cAMP production in rat pituitary assay. In kind it is functional, tissue-based, Pituitary gland.
Data set [4] in a line: Volume of distribution in rats upon intravenous administration of 1 mg/kg. In kind it is ADME, organism-based. More on the design: dose 1 mg/kg, route intravenous. Particulars: rat, in vivo, read-out: V. The gist of the method: (§1)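 Male Sprague-Dawley rats were dosed at 1 mg/kg iv via the tail vein and at 2 mg/kg by oral gavage, n = 3 per time point. The dosing solution was in purified water at 2 mL/kg. Terminal plasma was sampled at set times (composite design), acetonitrile-precipitated and analysed by LC-MS/MS (LLOQ 5 ng/mL). Parameters came from noncompartmental analysis.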

Data set [5] is described as follows: Bioavailability upon 2 mg/kg oral administration to rats. In kind it is ADME, organism-based. Particulars: rat, in vivo. The method, boiled down: as §1
Data set [6] can be described thus: Time to attain peak plasma concentration upon oral administration of 2 mg/kg to rats. More on the design: dose 2 mg/kg, route oral. Particulars: rat. In kind it is ADME, organism-based. The method, boiled down:
as §1

Data set [7] in a line: Peak plasma concentration upon oral administration of 2 mg/kg to rats. On the set-up: dose 2 mg/kg, route oral. The following applies: rat. In kind it is ADME, organism-based. The method, boiled down:
as §1

The nature of data set [8]: Area under concentration time curve upon oral administration of 2 mg/kg to rats. On the set-up: dose 2 mg/kg, route oral. In kind it is ADME, organism-based. The following applies: rat, in vivo. The gist of the method:
as §1

Data set [9] in a line: Clearance of compound in rats upon intravenous administration of 1 mg/kg. In kind it is ADME, organism-based. On the set-up: dose 1 mg/kg, route intravenous. The following applies: rat, in vivo. The gist of the method:
as §1

Data set [10] can be described thus: Plasma half life in rats upon intravenous administration of 1 mg/kg. In kind it is ADME, organism-based. On the set-up: dose 1 mg/kg, route intravenous. Particulars: rat. The method, boiled down: as §1
Data set [11] in a line: Ratio of compound concentration in brain to that of plasma of rats upon intravenous administration of 1 mg/kg. It counts as ADME, organism-based. Particulars: rat. More on the design: dose 1 mg/kg, route intravenous. The gist of the method:
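Male Sprague-Dawley rats, 3 per time point, received 1 mg/kg iv by tail vein at 2 mL/kg in filtered purified water. Terminal blood and brain were taken at set times for composite sampling. Plasma was acetonitrile-precipitated and half-brains were homogenized in 50:50 acetonitrile/water, then measured by LC-MS/MS (LLOQ 5 ng/mL plasma, 0.5 ng/g brain). Ratio = brain AUC / plasma AUC, noncompartmental.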

As to `CCCN(c1nc(-c2ccc(Cl)cc2OC)n(C)n1)C(C1CC1)C1CC1`, the affinity in data set [1], expressed as Ki, was 28 nM. For `CCCN(c1nc(-c2ccc(Cl)cc2Cl)n(C)n1)C(C1CC1)C1CC1`, the Ki in data set [2] is over 10000 nM; in data set [1], 9.2 nM. The IC50 in data set [3] is recorded as 90 nM. In data set [1], `CCCC(c1ccccc1)N(CCC)c1nc(-c2ccc(OC)cc2C)n(C)n1` (configuration not stated) registered a Ki of 61 nM. Still for that read-out and setting: the figure for `CCC(c1ccccc1)N(CC)c1nc(-c2ccc(Cl)cc2OC)n(C)n1` (configuration not stated) is 150 nM. The compound `CCCCC(CC)N(CC1CC1)c1nc(-c2ccc(Cl)cc2OC)n(C)n1` (configuration not stated) had a Ki in data set [1] of 440 nM.

Consider `CCCCC(CC)N(CCOC)c1nc(-c2ccc(Cl)cc2OC)n(C)n1` (configuration not stated), for which the Ki in data set [1] worked out at 280 nM. For `CCCN(c1nc(-c2ccc(Cl)cc2OC)n(C)n1)C(C(C)C)C(C)C`, the Ki in data set [1] came out at 910 nM. The same measure, in the same setting: the result for `CCCN(c1nc(-c2ccc(Cl)cc2OC)n(C)n1)C(CC)c1ccc(C(F)(F)F)cc1` (configuration not stated) reads 12 nM; that for `CCCCC(c1ccc(F)cc1)N(CCC)c1nc(-c2ccc(OC)cc2OC)n(C)n1` (configuration not stated), 24 nM. Take `CCCC(c1ccccc1)N(CCC)c1nc(-c2ccc(OC)cc2OC)n(C)n1` (configuration not stated): affinity in [1] was put at a Ki of 120 nM. The same measure, in the same setting: the figure for `CCCN(CCC)c1nc(-c2ccc(Cl)cc2OC)n(C)n1` is over 10000 nM; for `CCCC(c1ccccc1)N(CCC)c1nc(-c2cc(OC)c(OC)cc2Cl)n(C)n1` (configuration not stated) it is 84 nM. In data set [1], `CCCN(c1nc(-c2ccc(Cl)cc2OC)n(C)n1)[C@H](CC)c1ccc(C(F)(F)F)cc1` gave an inhibition constant Ki of 428 nM.

The compound `CCCC[C@H](c1ccc(F)cc1)N(CCC)c1nc(-c2ccc(Cl)cc2OC)n(C)n1` had a Ki in data set [1] of 46 nM. The same measure, in the same setting: the figure for `CCC[C@H](c1ccccc1)N(CCC)c1nc(-c2ccc(OC)cc2C)n(C)n1` is 380 nM. For `CCCC[C@@H](c1ccccc1)N(CCC)c1nc(-c2ccc(OC)cc2C)n(C)n1.Cl`, the IC50 in data set [3] worked out at 92 nM. Further, the Ki in data set [1] is 5.7 nM. In the same order, the values of `CCCN(c1nc(-c2ccc(Cl)cc2OC)n(C)n1)[C@@H](CC)c1ccc(C(F)(F)F)cc1.Cl` are 120 nM and 5.2 nM. In the same order, the values of `CCC[C@@H](c1ccccc1)N(CCC)c1nc(-c2ccc(OC)cc2C)n(C)n1.Cl` are 120 nM and 9 nM. In the same order, the values of `CCCC[C@@H](c1ccc(F)cc1)N(CCC)c1nc(-c2ccc(Cl)cc2OC)n(C)n1.Cl` are 49 nM and 2.7 nM.

On to `CCCC[C@H](c1ccccc1)N(CCC)c1nc(-c2ccc(OC)cc2C)n(C)n1`, for which the Ki in data set [1] is 350 nM. As to `CCCC[C@@H](c1ccccc1)N(CCC)c1nc(-c2ccc(Cl)cc2OC)n(C)n1.Cl`, the IC50 in [3] is 56 nM. The affinity in [1], expressed as Ki, was 4 nM. Take `CCCN(c1nc(-c2ccc(OC)cc2C)n(C)n1)[C@@H](CC)c1ccc(C(F)(F)F)cc1.Cl`: the IC50 in data set [3] was 270 nM. Compound `CCC[C@@H](c1ccccc1)N(CCC)c1nc(-c2ccc(Cl)cc2OC)n(C)n1.Cl` displayed an IC50 in data set [3] of 91 nM. The compound also yielded a Ki in data set [1] of 6.3 nM.

For `CCC[C@@H](c1ccccc1)N(CCC)c1nc(-c2ccc(OC)cc2OC)n(C)n1.Cl`, in data set [3], the IC50 came out at 240 nM. The compound further registered a Ki in [1] of 22 nM.

As to `CCC[C@@H](c1ccccc1)N(CCC)c1nc(-c2cc(OC)c(OC)cc2Cl)n(C)n1.Cl`, in [3], the IC50 was 240 nM. In data set [1], this compound registered an inhibition constant Ki of 16.3 nM. Compound `CCCN(c1nc(-c2ccc(Cl)cc2Cl)nn1C)C(C1CC1)C1CC1` displayed a Ki in [1] of over 10000 nM.

Consider `CCCC(c1ccccc1)N(CCC)c1nc(-c2ccc(Cl)cc2OC)n(C)n1` (configuration not stated), for which, in data set [1], the inhibition constant (Ki) stood at 14 nM. For the compound `CCCCC(c1ccc(F)cc1)N(CCC)c1nc(-c2ccc(Cl)cc2OC)n(C)n1` (configuration not stated), the Vd in data set [4] was found to be 7.8 L/kg. Further, the bioavailability in [5] was 84%. Also, in [6], the Tmax turned out to be 0.5 h. This compound also came in with a Cmax in [7] of 290 ng/mL. Besides, in data set [8], the AUC came to 1010 ng·h/mL. The compound further registered a clearance in data set [9] of 27.7 mL/min/kg. The half-life in [10] was 3.3 h. Further, the Ratio in data set [11] was found to be 20%. In data set [1], this compound yielded a Ki of 7.3 nM. For the compound `CCCCC(CC)N(CCC)c1nc(-c2ccc(Cl)cc2OC)n(C)n1` (configuration not stated), in [1], the inhibitory constant (Ki) was 46 nM.

As for `CCCN(c1nc(-c2ccc(Cl)cc2OC)n(C)n1)C(C)CC` (configuration not stated), the Ki in data set [1] is 690 nM. This Ki lies about 15-fold higher than the previous one. Regarding `CCCCC(c1ccccc1)N(CCC)c1nc(-c2ccc(OC)cc2C)n(C)n1` (configuration not stated), the Ki in data set [1] came to 6.9 nM. Still for that read-out and setting: the figure for `CCCN(CCC)c1nc(-c2ccc(Cl)cc2Cl)n(C)n1` is 3400 nM; for `CCCN(c1nc(-c2ccc(Cl)cc2OC)n(C)n1)C(CC)c1ccccc1` (configuration not stated) it is 26 nM; for `CCCN(CC1CC1)c1nc(C)nc(Nc2c(Cl)cc(Cl)cc2Cl)c1Cl` it is 2 nM.

A word on the Ki: it is the equilibrium dissociation constant of an inhibitor or competing ligand from its target. As usually defined, the IC50 is the concentration needed to halve the response being measured. A low value points to inhibition by little substance. As usually defined, the bioavailability is the share of a dose that reaches the circulation, judged against a reference dose that is usually intravenous. A high value points to good availability. In general, Tmax refers to the time at which the peak concentration occurs. One may read the Cmax as the maximum level reached in the sampled fluid or tissue. Broadly, the AUC is concentration integrated over time. Low values mean less exposure, high ones more exposure. As usually defined, the clearance is the volume of plasma or blood freed of the substance per unit of time. Low values mean inefficient removal, high ones efficient removal. As usually defined, the half-life is the time needed for the level to fall by half in the phase considered. A lower half-life goes with fast loss.
